Assay results pooled from the literature.
Cell line: A549
Observed: cell growth or viability

CCCn1cnc2ccc(-c3ccc(NC(=O)CNC(C)C)nc3)cc2c1=O — IC50 (CCK-8; 72 h): > 10 µM
COc1ccc(NC(=O)NCc2cn(Cc3ccc(Cl)cc3)nn2)cc1 — viability (CCK-8; 50 µM; 72 h): 80.9%
N#CSCc1cc(=O)oc2cc(O)ccc12 — GI50 (SRB): 5.8 µM
CCOc1ccc(-c2cc(C(=O)O)c(-c3ccc(Cl)cc3)o2)cc1 — EC50 (MTT; 48 h): 75 µM
COc1cccc(NC(=O)Nc2nc3cc(-c4ccc5ncn(CCC6CCCCC6)c(=O)c5c4)ccc3s2)c1 — IC50 (MTT; 72 h): 1.27 µM
CCCCn1cnc2ccc(-c3ccc(NC(=O)NCCC)nc3)cc2c1=O — IC50 (CCK-8; 72 h): > 10 µM
Cc1cc(=O)oc2cc(OCCCCSC#N)ccc12 — GI50 (SRB): 5 µM
COc1ccc(NC(=O)Nc2cccc(-c3cn(Cc4ccc(Cl)cc4)nn3)c2)cc1 — viability (CCK-8; 20 µM; 72 h): 147%
CCCCC(=O)Nc1ccc(-c2ccc3ncn(CCC)c(=O)c3c2)cc1F — IC50 (CCK-8; 72 h): > 10 µM
O=C(Nc1nc2cc(-c3ccc4ncn(Cc5ccccc5)c(=O)c4c3)ccc2s1)c1ccccc1 — IC50 (MTT; 72 h): > 20 µM
O=C(Nc1ccc(Cl)cc1)Nc1ccc(-c2cn(Cc3ccc(Cl)cc3)nn2)cc1 — viability (CCK-8; 50 µM; 72 h): 79.6%
CCCCCC(=O)Nc1ccc(-c2ccc3ncn(CC4CC4)c(=O)c3c2)cn1 — IC50 (CCK-8; 72 h): 0.25 µM
COc1ccc(NC(=O)Nc2ccc(-c3cn(Cc4ccc(Cl)cc4)nn3)cc2)cc1 — viability (CCK-8; 20 µM; 72 h): 102%
CCCCCCCCCCCCCCCCCCOc1cccc(CC(=O)OCC[N+](CC)(CC)CC)c1 — inhibition (SRB; 10 µM): 40%
CCCn1cnc2ccc(-c3ccc(NC(=O)CNCC)nc3)cc2c1=O — IC50 (CCK-8; 72 h): 3.42 µM
CCCCCCCCCCCCCCCCCCOc1ccccc1CC(=O)OCC[N+]1(C)CCOCC1 — inhibition (SRB; 10 µM): 37.4%
COc1ccc2/c(=N/c3ccccc3NC(=O)[C@H](C)N)cc(-c3ccc4c(c3)OCCO4)oc2c1 — inhibition (CCK-8; 1 µM): -2.21%
O=C(Nc1ccc(-c2cn(Cc3ccc(Cl)cc3)nn2)cc1)Nc1ccccc1Br — viability (CCK-8; 20 µM; 72 h): 102%
CCCCCCCCCCCCCCCCCCOc1cccc(CC(=O)OCC[N+](C)(C)C)c1 — inhibition (SRB; 10 µM): 8.12%
COc1ccc(NC(=O)Nc2cccc(-c3cn(Cc4ccc(Br)cc4)nn3)c2)cc1 — viability (CCK-8; 20 µM; 72 h): 152%
CC(C)(C)[C@H](N)C(=O)Nc1ccccc1/N=c1\cc(-c2ccc3c(c2)OCCO3)oc2cc(F)ccc12 — inhibition (CCK-8; 1 µM): -4.38%
COc1ccc(NC(=O)NCc2cn(Cc3ccccc3C)nn2)cc1 — viability (CCK-8; 20 µM; 72 h): 65.6%
CCCCC(=O)Nc1ccc(-c2ccc3ncn(CCC)c(=O)c3c2)cc1 — IC50 (CCK-8; 72 h): > 10 µM
NCC(=O)Nc1ccccc1/N=c1\cc(-c2ccc3c(c2)OCO3)oc2c([N+](=O)[O-])cccc12 — inhibition (CCK-8; 1 µM): -2.29%
COc1ccc(NC(=O)Nc2cccc(-c3cn(Cc4ccc(C)cc4)nn3)c2)cc1 — viability (CCK-8; 50 µM; 72 h): 190%
O=C(NCc1cn(Cc2ccc(Cl)cc2)nn1)Nc1ccccc1Br — viability (CCK-8; 20 µM; 72 h): 86.4%
CCCCCCCCCCCCCCCCCCOc1ccccc1CC(=O)OCC[N+](C)(C)C — inhibition (SRB; 10 µM): 88.5%
O=C(NCc1cn(Cc2cccc(Cl)c2)nn1)Nc1ccc(Cl)cc1 — viability (CCK-8; 20 µM; 72 h): 76.7%
COc1ccc(NC(=O)Nc2ccc(-c3cn(Cc4cccc(Cl)c4)nn3)cc2)cc1 — viability (CCK-8; 20 µM; 72 h): 102%
COc1ccc2/c(=N/c3ccccc3NC(=O)[C@@H](N)C(C)(C)C)cc(-c3ccc4c(c3)OCO4)oc2c1 — inhibition (CCK-8; 1 µM): -3.68%
CCCCC(=O)Nc1cc(F)c(-c2ccc3ncn(CCC)c(=O)c3c2)cn1 — IC50 (CCK-8; 72 h): 1.58 µM
NCCC(=O)Nc1ccccc1/N=c1\cc(-c2ccc3nc(N)oc3c2)oc2cc(O)ccc12 — inhibition (CCK-8; 1 µM): 23.2%
O=C(Nc1ccc(-c2cn(Cc3ccc(Br)cc3)nn2)cc1)Nc1ccccc1Br — viability (CCK-8; 20 µM; 72 h): 77.3%
NCCCC(=O)Nc1ccccc1/N=c1\cc(-c2ccc3c(c2)OCO3)oc2ccccc12 — inhibition (CCK-8; 1 µM): -0.2%
O=C(NCc1cn(Cc2ccc(Br)cc2)nn1)Nc1ccc(Cl)cc1 — viability (CCK-8; 50 µM; 72 h): 97%
C[C@H](N)C(=O)Nc1ccccc1/N=c1\cc(-c2ccc3c(c2)OCCO3)oc2cc(F)ccc12 — inhibition (CCK-8; 1 µM): -0.65%
CCCCn1cnc2ccc(-c3ccc(NC(=O)Nc4ccc(C)cc4)nc3)cc2c1=O — IC50 (CCK-8; 72 h): > 10 µM
NCCC(=O)Nc1ccc(/N=c2\cc(-c3ccc4c(c3)OCO4)oc3ccccc23)cc1 — inhibition (CCK-8; 1 µM): -1.6%
O=C(Nc1ccc(Cl)cc1)Nc1ccc(-c2cn(Cc3cccc(Cl)c3)nn2)cc1 — viability (CCK-8; 20 µM; 72 h): 64.6%
